In ChEMBL document CHEMBL4028902, “Azetidine and Piperidine Carbamates as Efficient, Covalent Inhibitors of Monoacylglycerol Lipase” (J Med Chem, 2017):
Calls of active or inactive are those of the source. No cut-off for these calls is given here.

Tests used:
[1] = target: T1, Monoglyceride lipase (Homo sapiens) (UniProt Q99685); assay: Ratio of Kinact to Ki for human recombinant MAGL using 7-HCA as substrate after 60 mins by fluorescence assay
T1 sequence (whole entry): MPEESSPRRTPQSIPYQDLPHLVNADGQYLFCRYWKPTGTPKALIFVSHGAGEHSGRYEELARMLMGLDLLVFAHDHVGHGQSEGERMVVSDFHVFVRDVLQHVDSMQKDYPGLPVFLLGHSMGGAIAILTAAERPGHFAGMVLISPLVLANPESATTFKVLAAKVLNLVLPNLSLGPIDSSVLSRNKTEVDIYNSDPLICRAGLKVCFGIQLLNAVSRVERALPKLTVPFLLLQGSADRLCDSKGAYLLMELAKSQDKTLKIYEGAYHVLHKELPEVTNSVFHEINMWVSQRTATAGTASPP
Procedure, shortened: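 Run as the MAGL 7-HCA assay, but substrate added with no preincubation (T = 0), fluorescence read every minute at decreasing compound concentrations to give progress curves. kobs from each curve; kinact/KI from a plot of kobs against compound concentration.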

Liver carboxylesterase 1 = target: T2, Liver carboxylesterase 1 (Homo sapiens, UniProt P23141); assay: Inhibition of human CES1 at 1 to 10 uM relative to control
T2 sequence (P23141 whole entry): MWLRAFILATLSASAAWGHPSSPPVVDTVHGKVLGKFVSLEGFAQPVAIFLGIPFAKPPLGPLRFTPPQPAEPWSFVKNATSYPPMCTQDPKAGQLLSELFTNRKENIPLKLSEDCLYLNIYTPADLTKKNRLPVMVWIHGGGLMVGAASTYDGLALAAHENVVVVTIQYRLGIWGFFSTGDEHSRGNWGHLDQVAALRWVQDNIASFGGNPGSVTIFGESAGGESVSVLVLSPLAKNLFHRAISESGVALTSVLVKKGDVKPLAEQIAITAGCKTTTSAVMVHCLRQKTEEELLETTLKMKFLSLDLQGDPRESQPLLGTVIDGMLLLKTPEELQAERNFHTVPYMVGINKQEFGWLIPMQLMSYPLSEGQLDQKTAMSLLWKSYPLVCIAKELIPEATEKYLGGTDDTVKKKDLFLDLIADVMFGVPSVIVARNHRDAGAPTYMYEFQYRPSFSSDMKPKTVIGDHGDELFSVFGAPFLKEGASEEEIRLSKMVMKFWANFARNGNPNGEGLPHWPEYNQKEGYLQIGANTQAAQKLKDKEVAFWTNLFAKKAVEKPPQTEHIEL

Brain = assay: Unbound drug level in C57Bl6 mouse brain at 1 mg/kg, sc at 0.5 hrs; type: ADME, organism-based; conditions: in vivo
Procedure, shortened: (§1)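 Subcutaneous dosing of C57Bl6 mice in DMSO/Cremophor/saline (5:5:90). Plasma (NaF/K2EDTA tubes) and cerebellum collected at 0.5–24 h, 3 mice per time point. Cerebellum diluted 1:4 (w/v) with water and homogenized; samples deproteinated with methanol/acetonitrile plus internal standard, then HPLC-MS/MS. LLOQ 1.0 ng/mL plasma, 0.5 ng/mL brain homogenate. PK parameters by noncompartmental analysis.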

[2] = target: T1, Monoglyceride lipase (Homo sapiens); assay: Inhibition of MAGL in human brain vascular pericytes; type: cell-based
Procedure, shortened: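 Human brain vascular pericytes grown in DMEM/F12 with 5% heat-inactivated FBS and pericyte growth supplement, then given alkyne-tagged probe (1000× DMSO stock) in medium for 1 h at 37 °C. Pellets lysed in PBS/0.25% SDS, proteome normalized to 1.0 mg/mL, Cu-catalyzed click with TAMRA azide, SDS-PAGE in-gel fluorescence. Two MAGL bands averaged; two biological replicates fitted to a dose–response curve.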

[3] = Cmax in C57Bl6 mouse brain at 1 mg/kg, sc; type: ADME, organism-based; parameters: dose 1 mg/kg, route subcutaneous; procedure, shortened: as §1

SMILES	Ratio [1] [M⁻¹ s⁻¹]	inhibition (INH) (Liver carboxylesterase 1) [%]	Drug uptake(free) (Brain) [nM]	inhibition [2]	Cmax [3] [nM]
O=C(OC(C(F)(F)F)C(F)(F)F)N1CC(c2ccn(-c3ccccc3)n2)C1	1.14e+06	> 70	0.02	Active	
O=C(OC(C(F)(F)F)C(F)(F)F)N1CCC(c2ccn(-c3ccccc3)n2)CC1					0.14
